Results: ChEMBL document CHEMBL4689842, “EUbOPEN Chemogenomics Library wave 1” (2021)

Tests used:
Assay type in all cases: toxicity, cell-based
[1] = test system: Fibroblast; experiment: Multiplex assay against human fibroblast
Outline: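 Live cells were stained at seeding with Hoechst33342, BioTracker Green Microtubule Cytoskeleton Dye, MitoTracker Red and Annexin V Alexa Fluor 680, then imaged on a CQ1 microscope at 37°C and 5% CO2 after compound addition. CellPathfinder machine-learning gating split cells into Hoechst high-intensity objects or normal cells. Normal cells were split into healthy, pyknosed or fragmented nuclei, and pyknosed cells into mitotic or apoptotic. Tubulin, mitochondrial-mass and membrane-permeability phenotypes are per cents of healthy-nucleus cells.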

[2] = test system: HEK-293T; experiment: Incucyte cell viability with HEK293T; conditions: human, 10 µM, compound concentration 10 uM; also: filed as whole numbers so only -1 and 0 and 1 occur
[3] = test system: Fibroblast; experiment: Incucyte cell viability with human fibroblast; conditions: 10 µM, compound concentration 10 uM; also: filed as whole numbers so only -1 and 0 and 1 occur
[4] = test system: U2OS; experiment: Incucyte cell viability with U2OS; conditions: human, 10 µM, compound concentration 10 uM; also: filed as whole numbers so only -1 and 0 and 1 occur
[5] = 24 h, 10 µM, compound concentration 10 uM, replicate 1
[6] = 24 h, 10 µM, compound concentration 10 uM, replicate 2
[7] = 48 h, 1 µM, compound concentration 1 uM, replicate 1
[8] = 48 h, 1 µM, compound concentration 1 uM, replicate 2
[9] = 48 h, 10 µM, compound concentration 10 uM, replicate 1
[10] = 48 h, 10 µM, compound concentration 10 uM, replicate 2
[11] = 0 h, replicate number 1, timepoint 0 hours
[12] = 12 h, replicate number 1, timepoint 12 hours
[13] = 18 h, replicate number 1, timepoint 18 hours
[14] = 24 h, replicate number 1, timepoint 24 hours

CCn1c(-c2nonc2N)nc2cnc(Oc3cccc(NC(=O)c4ccc(OCCN5CCOCC5)cc4)c3)cc21 [GSK-269962A]
Population Membrane Permeable-Phenotype (%) [1, 5]: 11% | Population Mitochondria Different-Phenotype (%) [1, 5]: 58% | Population Mitotic Cells (%) [1, 5]: 42% | Population Normal (%) [1, 5]: 87% | Population Pyknosed Nuclei (%) [1, 5]: 20% | Population Tubulin-Different-Phenotype (%) [1, 5]: 81% | Total Cell Count [1, 5]: 258 | Population Apoptotic (%) [1, 6]: 53% | Population Fragmented Nuclei (%) [1, 6]: 30% | Population Healthy Nuclei (%) [1, 6]: 52% | Population Hoechst High Intensity Objects (%) [1, 6]: 5% | Population Membrane Permeable-Phenotype (%) [1, 6]: 67% | Population Mitochondria Different-Phenotype (%) [1, 6]: 97% | Population Mitotic Cells (%) [1, 6]: 46% | Population Normal (%) [1, 6]: 94% | Population Pyknosed Nuclei (%) [1, 6]: 17% | Population Tubulin-Different-Phenotype (%) [1, 6]: 100% | Total Cell Count [1, 6]: 73 | Population Apoptotic (%) [1, 7]: 57% | Population Fragmented Nuclei (%) [1, 7]: 28% | Population Healthy Nuclei (%) [1, 7]: 58% | Population Hoechst High Intensity Objects (%) [1, 7]: 11% | Population Membrane Permeable-Phenotype (%) [1, 7]: 12% | Population Mitochondria Different-Phenotype (%) [1, 7]: 3% | Population Mitotic Cells (%) [1, 7]: 42% | Population Normal (%) [1, 7]: 88% | Population Pyknosed Nuclei (%) [1, 7]: 13% | Population Tubulin-Different-Phenotype (%) [1, 7]: 29% | Total Cell Count [1, 7]: 120 | Population Apoptotic (%) [1, 8]: 66% | Population Fragmented Nuclei (%) [1, 8]: 27% | Population Healthy Nuclei (%) [1, 8]: 69% | Population Hoechst High Intensity Objects (%) [1, 8]: 12% | Population Membrane Permeable-Phenotype (%) [1, 8]: 3% | Population Mitochondria Different-Phenotype (%) [1, 8]: 0% | Population Mitotic Cells (%) [1, 8]: 33% | Population Normal (%) [1, 8]: 87% | Population Pyknosed Nuclei (%) [1, 8]: 3% | Population Tubulin-Different-Phenotype (%) [1, 8]: 22% | Total Cell Count [1, 8]: 96 | Population Apoptotic (%) [1, 9]: 50% | Population Fragmented Nuclei (%) [1, 9]: 36% | Population Healthy Nuclei (%) [1, 9]: 50% | Population Hoechst High Intensity Objects (%) [1, 9]: 20% | Population Membrane Permeable-Phenotype (%) [1, 9]: 6% | Population Mitochondria Different-Phenotype (%) [1, 9]: 38% | Population Mitotic Cells (%) [1, 9]: 50% | Population Normal (%) [1, 9]: 79% | Population Pyknosed Nuclei (%) [1, 9]: 13% | Population Tubulin-Different-Phenotype (%) [1, 9]: 80% | Total Cell Count [1, 9]: 240 | Population Healthy Nuclei (%) [1, 10]: 58% | Population Hoechst High Intensity Objects (%) [1, 10]: 22% | Population Membrane Permeable-Phenotype (%) [1, 10]: 3% | Population Mitochondria Different-Phenotype (%) [1, 10]: 17% | Population Normal (%) [1, 10]: 77% | Population Pyknosed Nuclei (%) [1, 10]: 4% | Population Tubulin-Different-Phenotype (%) [1, 10]: 86% | Total Cell Count [1, 10]: 172 | Growth Rate [2, 11]: 1 | Growth Rate ([2]; 0 h, replicate number 2, timepoint 0 hours): 0 | Growth Rate ([2]; 6 h, replicate number 1, timepoint 6 hours): 0 | Growth Rate [2, 12]: 0 | Growth Rate [2, 13]: 0 | Growth Rate [2, 14]: 0 | Growth Rate [3, 11]: 0 | Growth Rate [3, 14]: 1 | Growth Rate [4, 12]: 1 | Growth Rate [4, 13]: 1 | Growth Rate [4, 14]: 1
